The structures appear in SMILES notation. Values after ≈ are worked out from the molar mass of the structure shown. Active and inactive are the calls of the source. The calls are words filed in the database; no cut-off is given here.

A short description of series [1]: Inhibition of chymotryptic-like activity of human 20S proteasome using Suc-LLVY-AMC as substrate measured every min over 30 mins by fluorescence assay.
The nature of series [2]: Inhibition of NFkappaB-mediated gene transcription in human HeLa cells after 1 hr by Dual-Glo luciferase reporter assay. In kind it is cell-based. Background: In a reporter assay the amount or activity of a reporter protein is the signal.
For series [3], the species on record is Homo sapiens. Description: Non-competitive inhibition of chymotryptic-like activity of human 20S proteasome using Suc-LLVY-AMC as substrate. In outline:
(§1)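 Kinetics: purified human 20S proteasome with vehicle or inhibitor at 1.25, 2.5 or 5 μM across varying Suc-LLVY-AMC concentrations. Velocity is followed by AMC fluorescence as in the activity assay. Vmax and Km come from Michaelis-Menten fits with a Lineweaver-Burk plot.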

Series [4] concerns THP-1. Description: Cytotoxicity against bortezomib-resistant human THP1 cells assessed as cell viability at 10 uM after 72 hrs by MTS assay relative to vehicle-treated control. In kind it is functional. The conditions noted are these: for viability at 10 µM: THP-1, 72 h, read-out: Activity. In outline:
(§2)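 THP-1 cells in RPMI-1640 with 10% FBS, penicillin/streptomycin, 1 mM sodium pyruvate and 0.2 mM L-glutamine at 37°C, 5% CO2. […] Compound in DMSO, final 10 μM, 0.5% DMSO, 72 h. MTS (CellTiter 96 AQueous One) read at 490 nm, background-subtracted, as % of vehicle.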
On the technique in general: Formazan colour is commonly taken as a measure of viable cells.

Series [5] in a line: Solubility of the compound in dextrose-water solution at pH 6.5 after 5 mins. Type of series: physicochemical. The conditions noted are these: buffer, pH 6.5, 5 min. In outline: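 1 mL of 5% dextrose in water is brought to pH 6.5 with 3 μl 2 N HCl. Solid is added in 0.5 mg portions, then 0.1 mg near saturation. Each addition is vortexed 40 s and sonicated 30 s at 37.5°C, then held 5 min at 37.5°C and judged visually.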

For series [6], the system named is THP-1. The experiment in a line: Cytotoxicity against wild type human THP1 cells assessed as cell viability at 10 uM after 72 hrs by MTS assay relative to vehicle-treated control. In kind it is functional. The note with it: THP-1, 72 h, read-out: Activity. In outline:
as §2

The species entered for series [7] is Homo sapiens. The experiment in a line: Non-competitive inhibition of chymotryptic-like activity of human 20S proteasome using Suc-LLVY-AMC as substrate at 1.25 to 5 uM. In outline: as §1
Series [8] has as its system THP-1. Description: cells. The note with it: Homo sapiens, THP-1, 72 h, read-out: Activity.
A short description of series [9]: Inhibition of 20S proteasome (unknown origin). On the set-up: species or system Homo sapiens.
The test system of series [10] is THP-1. Description: Cytotoxicity against wild type human THP1 cells assessed as cell viability at 0.5 uM after 72 hrs by MTS assay relative to vehicle-treated control. The conditions noted are these: THP-1, 72 h, read-out: Activity.

For orientation: IC50 means the midpoint of a concentration-inhibition curve. Read a low IC50 as inhibition by little substance. Turning to `c1ccc(Cn2c(-c3ccccc3)nc(-c3ccccc3)c2-c2ccccc2)cc1`, the IC50 in series [1] and in series [2] was more than 10000 nM throughout. As for `CCOC(=O)[C@]1(c2ccccc2)N=C(c2ccccc2)N(Cc2ccccc2)[C@@H]1c1ccc(C(F)(F)F)cc1`, in series [1], half-maximal inhibition (IC50) required 4810 nM.

For orientation: solubility means the concentration that dissolves in the medium under given conditions. A lower solubility goes with little dissolved substance. As for `CCOC(=O)[C@]1(c2ccccc2)N=C(c2ccccc2)N(Cc2ccccc2)[C@@H]1c1ccccc1`, the inhibition entry in the series listed under Homo sapiens [3] was “Active”. For the same molecule, the figures for the IC50 in [1] and in series [2] were 2580 nM and 2500 nM, respectively. The result with THP-1 [4] was Active. Also, the solubility in series [5] amounted to 1910 µg/mL (≈ 4150 µM). In series [1], `CCOC(=O)[C@]1(c2ccccc2)N=C(c2ccccc2)N[C@@H]1c1ccccc1` returned an IC50 of more than 10000 nM. As for `CCOC(=O)[C@]1(c2ccccc2)N=C(c2ccc(OC)cc2)N(Cc2ccccc2)[C@@H]1c1ccc(NCC2CCCCC2)cc1` (racemic), the viability at 10 µM came out at 4% with THP-1 [6] and 5% with THP-1 [4]. The molecule further had an IC50 in series [1] of 130 nM. Molecule `CCOC(=O)[C@]1(c2ccccc2)N=C(c2ccccc2)N(C(=O)c2ccccc2)[C@@H]1c1ccccc1` returned an IC50 in [1] of more than 10000 nM. On to `CCOC(=O)[C@]1(c2ccccc2)N=C(c2ccc(OC)cc2)N(Cc2ccccc2)[C@@H]1c1ccc(NC(=O)c2ccccc2)cc1` (racemic), for which inhibition in [1] was half-maximal at 1440 nM (IC50). In series [1], `CCOC(=O)[C@]1(c2ccccc2)N=C(c2ccccc2)N(C(C)=O)[C@@H]1c1ccccc1` had an IC50 of more than 10000 nM. Take `CCOC(=O)[C@]1(c2ccccc2)N=C(c2ccc(Br)cc2)N(Cc2ccccc2)[C@@H]1c1ccccc1` (racemic): the IC50 in series [1] was determined as 3190 nM.

With `CCOC(=O)[C@]1(c2ccccc2)N=C(c2ccc(OC)cc2)N(Cc2ccccc2)[C@@H]1c1ccc(NCc2cc(OC)c(OC)c(OC)c2)cc1` (racemic), the viability at 10 µM in the series with THP-1 [6] is 24%; with THP-1 [4], 34%. Further, half-maximal inhibition in series [1] (IC50) required 370 nM. In the case of `CCOC(=O)[C@]1(c2ccccc2)N=C(c2ccc(OC)cc2)N(Cc2ccccc2)[C@@H]1c1ccc(C(N)=O)cc1` (racemic), in series [1], the IC50 was more than 10000 nM. As to `COC(=O)[C@]1(c2ccccc2)N=C(c2ccccc2)N(Cc2ccccc2)[C@@H]1c1ccccc1`, the IC50 amounted to 5400 nM in series [1] and 7500 nM in series [2]. On to `CCOC(=O)[C@]1(c2ccccc2)N=C(c2ccccc2)N(Cc2ccccc2)[C@@H]1c1ccc(SC)cc1` (racemic), for which the IC50 in series [1] was determined as 2770 nM. `CCOC(=O)[C@]1(c2ccccc2)N=C(c2ccc(OC)cc2)N(Cc2ccccc2)[C@@H]1c1ccccc1` (racemic) had an IC50 in [1] of 1270 nM. For `c1ccc(CN2C(c3ccccc3)=N[C@H](c3ccccc3)[C@H]2c2ccccc2)cc1`, the IC50 in series [1] stood at 1400 nM; in series [2], 4600 nM. On to `CCOC(=O)[C@]1(c2ccccc2)N=C(c2ccccc2)N(Cc2ccccc2)[C@@H]1c1ccc(NCc2ccccc2)cc1` (racemic), for which it took 470 nM to reach half-maximal inhibition in series [1] (IC50). In the case of `CCOC(=O)[C@]1(c2ccccc2)N=C(c2ccccc2)N(Cc2ccccc2)[C@@H]1c1ccc([N+](=O)[O-])cc1`, in [1], the IC50 worked out at 6710 nM. Molecule `CCOC(=O)[C@]1(c2ccccc2)N=C(c2ccccc2)N(Cc2ccc(OC)cc2)[C@@H]1c1ccccc1` registered an IC50 in [1] of 2730 nM. `CCOC(=O)[C@]1(c2ccccc2)N=C(c2ccccc2)N(Cc2ccccc2)[C@@H]1c1ccncc1` yielded an IC50 in series [1] of more than 10000 nM. Molecule `CCOC(=O)[C@]1(c2ccccc2)N=C(c2ccc(OC)cc2)N(Cc2ccccc2)[C@@H]1c1ccc(NS(=O)(=O)C2CC2)cc1` (racemic) came in with an IC50 in series [1] of 910 nM. `CCOC(=O)[C@]1(c2ccccc2)N=C(c2ccc(OC)cc2)N(Cc2ccccc2)[C@@H]1c1ccc(NCc2ccc(O)cc2)cc1` (racemic): the results for the viability at 10 µM in the series on THP-1 [6] and with THP-1 [4] were 23% and 36%, respectively. Further, in [1], the IC50 was 540 nM. Consider `CCOC(=O)[C@]1(c2ccccc2)N=C(c2ccc(OC)cc2)N(Cc2ccccc2)[C@@H]1c1ccc(NCc2ccccc2)cc1` (racemic), for which the viability at 10 µM was 4% in the series with THP-1 [6] and 19% in the series with THP-1 [4]. Also, the inhibition entry in the series listed under Homo sapiens [7] is “Active”. `CCOC(=O)[C@]1(c2ccccc2)N=C(c2ccc(OC)cc2)N(Cc2ccccc2)[C@@H]1c1ccc(NC(=N)N)cc1` (racemic) came in with an IC50 in series [1] of 630 nM. On to `CCOC(=O)[C@]1(c2ccccc2)N=C(c2ccc(OC)cc2)N(Cc2ccccc2)[C@@H]1c1ccc(NS(=O)(=O)N(C)C)cc1` (racemic), for which the IC50 in series [1] was found to be 1220 nM. Take `O=C(OCc1ccccc1)[C@]1(c2ccccc2)N=C(c2ccccc2)N(Cc2ccccc2)[C@@H]1c1ccccc1`: the IC50 is 2400 nM in series [1] and 3500 nM in [2].

In turn, `CCOC(=O)[C@]1(c2ccccc2)N=C(c2ccccc2)N(Cc2ccccc2)[C@@H]1c1ccc(S(C)(=O)=O)cc1` (racemic) showed an IC50 in [1] of more than 10000 nM. The molecule `CCOC(=O)[C@]1(c2ccccc2)N=C(c2ccccc2)N(Cc2ccc(F)cc2)[C@@H]1c1ccccc1` registered an IC50 in series [1] of 3710 nM. In turn, `CCOC(=O)[C@]1(c2ccccc2)N=C(c2ccccc2)N(Cc2ccc(Br)cc2)[C@@H]1c1ccccc1` gave an IC50 in [1] of 1900 nM. In series [5], this molecule showed a solubility of less than 500 µg/mL.

As to `CCOC(=O)[C@]1(c2ccccc2)N=C(c2ccc(OC)cc2)N(Cc2ccccc2)[C@@H]1c1ccc(NS(=O)(=O)c2ccc(OC)cc2OC)cc1` (racemic), the IC50 in [1] worked out at 530 nM. The same measure, in the same setting: as for `CCOC(=O)[C@]1(c2ccccc2)N=C(c2ccccc2)N(Cc2ccccc2)[C@@H]1c1ccc(Cl)cc1`, the figure is 2230 nM. The molecule `CCOC(=O)[C@]1(c2ccccc2)N=C(c2ccc(OC)cc2)N(Cc2ccccc2)[C@@H]1c1ccc(NS(=O)(=O)Cc2ccccc2)cc1` displayed an IC50 in series [1] of 1080 nM. As to `c1ccc(CN2CCN=C2c2ccccc2)cc1`, the IC50 in series [1] and in [2] was more than 10000 nM each time. For `CC(C)C[C@H](NC(=O)[C@H](Cc1ccccc1)NC(=O)c1cnccn1)B(O)O` [BORTEZOMIB], the results for the viability at 0.5 µM in the series on THP-1 [8] and in the series on THP-1 [10] were 68% and less than 5%, respectively. The same molecule showed an IC50 in series [9] of 5 nM. Consider `c1ccc(CN2C(c3ccccc3)=N[C@@H](c3ccccc3)[C@H]2c2ccccc2)cc1`, for which the IC50 in [1] and in series [2] was more than 10000 nM throughout. As to `CCOC(=O)[C@]1(c2ccccc2)N=C(c2ccccc2)N(Cc2ccc(Cl)cc2)[C@@H]1c1ccccc1`, the IC50 in series [1] came out at 2020 nM. This molecule yielded a solubility in series [5] of less than 500 µg/mL. Turning to `CCOC(=O)[C@]1(c2ccccc2)N=C(c2ccccc2)N(Cc2ccccc2)[C@@H]1c1ccc(N)cc1`, half-maximal inhibition in [1] (IC50) required 3520 nM. As for `CCOC(=O)[C@]1(c2ccccc2)N=C(c2ccccc2)N(Cc2ccccc2)[C@@H]1c1ccco1`, half-maximal inhibition in series [1] (IC50) required 6130 nM.

Regarding `O=C(OCCO)[C@]1(c2ccccc2)N=C(c2ccccc2)N(Cc2ccccc2)[C@@H]1c1ccccc1` (racemic), the values for the IC50 in [1] and in [2] were 3200 nM and 10900 nM, respectively. Turning to `NC(=O)[C@]1(c2ccccc2)N=C(c2ccccc2)N(Cc2ccccc2)[C@@H]1c1ccccc1`, the values for the IC50 in series [1] and in series [2] were more than 10000 nM and more than 20000 nM, respectively. Consider `CCOC(=O)[C@]1(c2ccccc2)N=C(c2ccc(OC)cc2)N(Cc2ccccc2)[C@@H]1c1ccc(NS(=O)(=O)c2ccccc2)cc1` (racemic), for which the IC50 in [1] was 580 nM. `CCOC(=O)[C@]1(c2ccccc2)N=C(c2ccc(OC)cc2)N(Cc2ccccc2)[C@@H]1c1ccc(NC(C)=O)cc1` (racemic) returned an IC50 in series [1] of 2170 nM. The same measure, in the same setting: under `CCOC(=O)[C@]1(c2ccccc2)N=C(c2ccccc2)N(Cc2ccco2)[C@@H]1c1ccccc1` stands 7040 nM. Consider `CCOC(=O)[C@]1(c2ccccc2)N=C(c2ccccc2)N(S(=O)(=O)c2ccc(C)cc2)[C@@H]1c1ccccc1`, for which the IC50 in [1] was more than 10000 nM. Turning to `CCOC(=O)[C@]1(c2ccccc2)N=C(c2ccc(OC)cc2)N(Cc2ccccc2)[C@@H]1c1ccc(N)cc1` (racemic), the viability at 10 µM was 44% in the series on THP-1 [6] and 98% with THP-1 [4]. Also, the IC50 in [1] turned out to be 1970 nM. For `CCOC(=O)[C@]1(c2ccccc2)N=C(c2ccc(OC)cc2)N(Cc2ccccc2)[C@@H]1c1ccc(C#N)cc1` (racemic), the IC50 in [1] was more than 10000 nM.

In the case of `CCOC(=O)[C@]1(c2ccccc2)N=C(c2ccccc2)N(Cc2ccccc2)[C@@H]1c1ccc(NS(=O)(=O)c2ccccc2)cc1` (racemic), the IC50 in series [1] came out at 1080 nM.

Values taken from ChEMBL document CHEMBL2406988, “Inhibition of the human proteasome by imidazoline scaffolds” (J Med Chem, 2013).
